Measurements as given in ChEMBL document CHEMBL4007452, “Discovery of an Orally Selective Inhibitor of Signal Transducer and Activator of Transcription 3 Using Advanced Multiple Ligand Simultaneous Docking” (J Med Chem, 2017).
Activity calls are given as the source filed them. The rule behind the calls is not given here.

Experiments:
[1] = system: Mus musculus; test: In vivo inhibition of STAT3 in po dosed BALB/c nude mouse xenografted with human MDA-MB-231 assessed as reduction in p-STAT3 level administered as qd for 32 days by DAB-staining based IHC analysis; format: functional, organism-based
Outline: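 Fixed sections of MDA-MB-231 xenograft tumors from orally dosed nude mice were immunostained for p-STAT3, with positive cells visualized by DAB.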

[2] = target: T1, Signal transducer and activator of transcription 5B (Homo sapiens) (UniProt P51692); test: Binding affinity to STAT5B (unknown origin) after 30 mins by fluorescence polarization assay
T1 sequence (whole entry): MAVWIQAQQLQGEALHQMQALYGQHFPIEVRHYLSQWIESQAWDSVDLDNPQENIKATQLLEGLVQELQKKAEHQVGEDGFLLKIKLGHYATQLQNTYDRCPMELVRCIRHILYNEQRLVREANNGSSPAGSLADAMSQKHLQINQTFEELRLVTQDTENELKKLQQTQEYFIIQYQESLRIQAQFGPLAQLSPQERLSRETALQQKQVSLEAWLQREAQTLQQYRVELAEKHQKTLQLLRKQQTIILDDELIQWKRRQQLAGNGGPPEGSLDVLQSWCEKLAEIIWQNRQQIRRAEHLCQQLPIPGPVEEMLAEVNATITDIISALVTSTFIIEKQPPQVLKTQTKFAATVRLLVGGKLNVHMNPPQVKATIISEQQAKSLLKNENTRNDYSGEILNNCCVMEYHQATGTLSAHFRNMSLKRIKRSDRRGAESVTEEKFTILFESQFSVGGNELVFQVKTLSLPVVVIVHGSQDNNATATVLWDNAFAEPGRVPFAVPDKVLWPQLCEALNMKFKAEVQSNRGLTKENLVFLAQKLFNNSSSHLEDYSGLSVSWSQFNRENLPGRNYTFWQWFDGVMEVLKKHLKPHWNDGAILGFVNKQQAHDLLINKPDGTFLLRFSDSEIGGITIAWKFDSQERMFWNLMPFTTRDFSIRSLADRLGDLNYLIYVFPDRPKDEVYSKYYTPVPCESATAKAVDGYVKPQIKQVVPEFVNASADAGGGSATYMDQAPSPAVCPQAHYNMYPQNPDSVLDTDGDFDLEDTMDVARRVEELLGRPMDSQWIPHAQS
Outline: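 A competitive fluorescence polarization assay measured displacement of fluorescent phosphopeptide from the SH2 domain of purchased STAT1 or STAT5 protein, using the corresponding peptides.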

[3] = system: Rattus norvegicus; test: Apparent volume of distribution in Sprague-Dawley rat plasma at 10 mg/kg, po measured after 24 hrs by UPLC analysis; format: ADME, organism-based; settings: in vivo
Outline: (§1)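 Rat plasma sampled from 2 min to 24 h after a single i.v. (1 mg/kg) or p.o. (10 mg/kg) dose. Parameters were derived from the concentration-time profiles. The bioanalytical method was validated to FDA guidelines for selectivity, linearity, LLOQ, accuracy, precision, recovery, matrix effect and stability.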

[4] = system: MDA-MB-231; test: Anticancer activity against human MDA-MB-231 cells xenografted in BALB/c nude mouse assessed as reduction in tumor volume at 10 mg/kg, po qd administered for 32 days; format: functional; parameters: scale not given: the % may be the effect or the level left
Outline: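 Female athymic BALB/c nude mice, 6 weeks old, bearing s.c. flank MDA-MB-231 xenografts (5 x 10^6 cells). Dosing began at about 100 mm3 tumor volume; 8 mice per group, one tumor each. Drug was given orally in saline, with a saline vehicle control, for 32 days. Caliper L and W measured every other day; volume = 0.5236×L×W².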

[5] = Terminal half life in Sprague-Dawley rat plasma at 10 mg/kg, po measured after 24 hrs by UPLC analysis; format: ADME, organism-based; settings: read-out: beta t1/2 (converted)
Outline: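 Rats dosed i.v. or p.o. Plasma concentrations followed from 2 min to 24 h after dosing. The bioanalytical method was validated to FDA guidelines for selectivity, linearity, LLOQ, accuracy, precision, recovery, matrix effect and stability.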

[6] = system: Mus musculus; test: Effect on total STAT3 level in BALB/c nude mouse xenografted with human MDA-MB-231 at 2.5 to 10 mg/kg, po qd administered for 32 days by Western blot analysis; format: ADME, organism-based; settings: in vivo, 768 h
Outline: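 Whole-cell lysates from MDA-MB-231 xenograft tumors of mice dosed orally at 2.5, 5 or 10 mg/kg were immunoblotted for P-STAT3(Y705), T-STAT3 and GAPDH.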

[7] = target: T2, Signal transducer and activator of transcription 3 (Homo sapiens, UniProt P40763); test: Displacement of 5-FAM-SpYLPQTV from STAT3 (unknown origin) at pY705 site after 30 mins by fluorescence polarization assay
T2 sequence (P40763 whole entry): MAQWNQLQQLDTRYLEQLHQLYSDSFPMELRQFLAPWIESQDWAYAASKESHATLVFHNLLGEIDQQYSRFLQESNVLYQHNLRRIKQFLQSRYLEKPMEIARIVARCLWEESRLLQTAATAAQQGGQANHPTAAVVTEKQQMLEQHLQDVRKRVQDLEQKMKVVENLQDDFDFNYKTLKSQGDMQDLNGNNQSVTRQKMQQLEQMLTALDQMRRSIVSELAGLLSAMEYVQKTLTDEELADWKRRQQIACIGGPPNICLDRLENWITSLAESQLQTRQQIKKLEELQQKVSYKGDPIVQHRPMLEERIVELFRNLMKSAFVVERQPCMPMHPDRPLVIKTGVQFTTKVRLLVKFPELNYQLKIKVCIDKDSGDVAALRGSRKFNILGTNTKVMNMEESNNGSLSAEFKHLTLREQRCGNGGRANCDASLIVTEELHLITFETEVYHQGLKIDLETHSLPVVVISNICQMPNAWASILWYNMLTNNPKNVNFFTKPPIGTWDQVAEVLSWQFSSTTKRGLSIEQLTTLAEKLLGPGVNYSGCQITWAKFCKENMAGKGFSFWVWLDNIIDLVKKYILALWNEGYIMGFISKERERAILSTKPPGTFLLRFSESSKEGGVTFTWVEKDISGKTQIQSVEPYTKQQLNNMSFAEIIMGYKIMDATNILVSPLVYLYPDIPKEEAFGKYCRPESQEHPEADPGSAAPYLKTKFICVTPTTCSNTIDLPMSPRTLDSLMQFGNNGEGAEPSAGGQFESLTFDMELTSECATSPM

[8] = target: T2, Signal transducer and activator of transcription 3; settings: 5 uM
[9] = system: Mus musculus; test: Toxicity in BALB/c nude mouse xenografted with human MDA-MB-231 cells assessed as kidney damage at 2.5 to 10 mg/kg, po qd administered for 32 days by H&E staining based light microscopy; format: organism-based; settings: in vivo, 768 h
Outline: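 6-week-old female athymic SPF BALB/c nude mice received 5 x 10^6 MDA-MB-231 cells s.c. in the flank. Oral treatment began once tumors reached about 100 mm3, with 8 mice per group and a saline vehicle control. […] Treatment lasted 32 days. Heart, liver, spleen, lung and kidney were fixed 48 h in 10% neutral-buffered formaldehyde, paraffin-embedded, cut at 5 µm, H&E-stained and examined by light microscopy.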

[10] = system: Rattus norvegicus; test: AUMC (0 to t) in Sprague-Dawley rat plasma at 10 mg/kg, po measured after 24 hrs by UPLC analysis; format: ADME, organism-based; settings: in vivo; outline: as §1
[11] = system: Mus musculus; test: Acute toxicity in ICR mouse assessed as mortality at 200 to 1000 mg/kg, ip measured up to 2 weeks post-treatment; format: organism-based; settings: in vivo, 336 h
Outline: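 ICR mice of both sexes, 7 weeks old, randomized into groups of 10. Each received a single intraperitoneal dose at 200, 400, 600, 800 or 1000 mg/kg.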

[12] = target: T2, Signal transducer and activator of transcription 3; test: Binding affinity to fluorescently labeled STAT3 (unknown origin) by MST-analysis
Outline: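 Labeled STAT3 protein held constant at 10-20 nM, titrated against up to 16 serial dilutions of unlabeled inhibitor. […] Protein was dye-labeled and freed of excess dye within 45 min. Equal volumes were mixed, loaded into glass capillaries and read by microscale thermophoresis.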

[13] = Cmax in Sprague-Dawley rat plasma at 1 mg/kg, iv measured after 24 hrs by UPLC analysis; format: ADME, organism-based; parameters: dose 1 mg/kg, route intravenous; outline: as §1
[14] = Clearance in Sprague-Dawley rat plasma at 10 mg/kg, po measured after 24 hrs by UPLC analysis; format: ADME, organism-based
Outline: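 Parameters were derived from the concentration-time profiles. The bioanalytical method was validated to FDA guidelines for selectivity, linearity, LLOQ, accuracy, precision, recovery, matrix effect and stability.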

[15] = Antiproliferative activity against human BkPC-3 cells after 24 hrs by MTT assay; format: functional, cell-based; settings: BkPC-3, 24 h
Outline: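 Cells were seeded at 3000 per well and incubated 24 h at 37 °C. Compounds were added in triplicate with 10% FBS: 0.1-10 or 0.1-20 µM for cancer lines, 3.125-400 µM for MCF-10A. Viability was read by MTT absorbance at 595 nm, with IC50 fitted from the curves. DMSO stocks were 20 mM.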

For `NS(=O)(=O)c1cccc2c1C(=O)C=C(Nc1ccccc1N1CCNCC1)C2=O`, the inhibition [1] was “Dose-dependent effect”, the Activity [2] was “inactive” and the Vz [3] was 32.0925 L/kg. For the same compound, the Activity [4] was 70%, the half-life [5] was 1.98 h and the Activity [6] was “Non-Toxic”. The Ki [7] was 0.44 µM, the inhibition [8] was “Active” and the Activity [9] was “Non-Toxic”. For the same compound, the AUMCt [10] was 1622.6 hr2.ng/ml, the Activity [11] was “Non-Toxic” and the Ki [12] was 2.42 µM. For the same compound, the Cmax [13] was 359 ng/mL, the CL/F [14] was 196 mL/min/kg and the IC50 [15] was 5.1 µM.
